Data set [1] deals with MA-10 cells. Nature of the data set: Basal testosterone secretion by MA-10 Leydig cells. The conditions noted are these: for decrease of basal T secretion compared with vehicle-treated control cells: 10 μM; for decrease of basal T secretion compared with vehicle-treated control cells / T secretion, concentration curves without LH: 48 h; for T secretion by MA-10 cells compared with vehicle-control: basal T secretion, conazole 10 μM; for T secretion, concentration curves without LH: SU10603 0.05-1 μM, FLUS or TEBU 0.3-10 μM, Supplementary Fig. 1. The format is cell-based, murine.

The target of data set [2] is T1, androgen receptor (AR) (Homo sapiens, UniProt P10275).
T1 sequence (P10275 1-920): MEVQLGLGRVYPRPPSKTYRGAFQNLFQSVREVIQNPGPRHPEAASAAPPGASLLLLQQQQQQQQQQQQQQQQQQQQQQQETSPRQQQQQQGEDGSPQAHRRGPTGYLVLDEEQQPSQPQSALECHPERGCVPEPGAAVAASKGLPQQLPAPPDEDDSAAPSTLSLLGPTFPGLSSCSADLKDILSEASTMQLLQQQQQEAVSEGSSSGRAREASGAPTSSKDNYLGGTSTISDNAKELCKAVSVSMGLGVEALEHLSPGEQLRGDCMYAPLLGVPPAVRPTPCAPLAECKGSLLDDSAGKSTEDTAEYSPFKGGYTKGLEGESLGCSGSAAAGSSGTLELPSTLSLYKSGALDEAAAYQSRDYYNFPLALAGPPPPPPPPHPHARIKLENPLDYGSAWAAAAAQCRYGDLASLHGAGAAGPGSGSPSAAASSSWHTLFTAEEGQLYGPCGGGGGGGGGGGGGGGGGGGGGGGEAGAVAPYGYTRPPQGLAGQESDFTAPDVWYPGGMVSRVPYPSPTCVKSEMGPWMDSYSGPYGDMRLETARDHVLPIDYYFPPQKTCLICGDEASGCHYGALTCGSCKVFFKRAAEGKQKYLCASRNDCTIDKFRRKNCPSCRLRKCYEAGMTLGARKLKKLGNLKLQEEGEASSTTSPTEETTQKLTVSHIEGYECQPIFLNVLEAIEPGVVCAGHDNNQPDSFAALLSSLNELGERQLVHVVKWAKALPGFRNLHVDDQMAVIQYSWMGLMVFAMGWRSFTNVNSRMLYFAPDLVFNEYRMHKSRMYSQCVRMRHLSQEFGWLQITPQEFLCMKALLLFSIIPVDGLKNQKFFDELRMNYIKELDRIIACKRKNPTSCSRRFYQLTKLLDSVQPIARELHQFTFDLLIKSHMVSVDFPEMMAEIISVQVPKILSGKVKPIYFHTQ
The format is cell-based. The conditions noted are these: BMR25%FLUT/BMR25%FLUT conazole.

The test system of data set [3] is MA-10 cells. Nature of the data set: Reactive oxygen species assay. The format is cell-based, murine. The conditions noted are these: for ROS formation compared with vehicle-treated control cells: 100 μM, 48-h exposure. A digest of the protocol: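 MA-10 cells seeded at 7.5 × 10^4 cells/well in gelatin-coated plates 24 h beforehand, loaded with H2-DCFDA (10 μM, 2 h, 37 °C), then washed twice in warm PBS. Exposure to 0.01–100 μM in serum-free, phenol red-free DMEM/F-12 (≤0.1% DMSO) for up to 48 h. Fluorescence read at 485/530 nm at 0, 1, 24 and 48 h and expressed as % of time-matched control. Positive controls were H2O2 20 mM (1 h) and rotenone 100 μM (24/48 h). Three independent experiments, quadruplicates.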

The subject of data set [4] is MA-10 cells. Kind of data set: Expression of cholesterol biosynthesis genes in MA-10 cells. Conditions: 6-h exposure; cAMP 100 μM, conazole 10 μM. The format is cell-based, murine.
For data set [5], the system named is MA-10 cells. Kind of data set: Expression of steroidogenic genes in MA-10 cells. The format is cell-based, murine. The conditions noted are these: 6-h exposure; conazole 10 μM.
For data set [6], the system named is MA-10 cells. Kind of data set: LH-induced testosterone secretion by MA-10 Leydig cells. The format is cell-based, murine. The conditions noted are these: read-out: IC50 of T secretion inhibition in combination with LH; LH 10 ng/mL; 48-h exposure.
The conditions of data set [7]: cited from earlier work.
The conditions of data set [8]: humans; cited from earlier work.

The IC50 is the concentration needed to halve the response being measured.

As to `CCCCC(O)(Cn1cncn1)c1ccc(Cl)cc1Cl` (centres unmarked) [HEXA, Hexaconazole], the “decrease of basal T secretion compared with vehicle-treated control cells” value (“decrease of basal T secretion” for short) in data set [1] is listed as “more than 50%”. In data set [1] (48-h exposure), the “T secretion by MA-10 cells compared with vehicle-control” value is on record as 36%. Also, in data set [2], the “REP (relative effect potency as compared to flutamide)” value worked out at 0.26. The “ROS formation compared with vehicle-treated control cells” value in data set [3] amounted to 1.2 fold.

On to `CCCN(CCOc1c(Cl)cc(Cl)cc1Cl)C(=O)n1ccnc1` [PRO, Prochloraz], for which the “decrease of basal T secretion” value in data set [1] is “more than 50%”. The “T secretion by MA-10 cells compared with vehicle-control” value in data set [1] (48-h exposure) worked out at 23%. In data set [4], the “gene expression of Cyp51 in comparison with vehicle-treated cells” value came out at 1.7 fold and the “gene expression of HMG-CoA red in comparison with vehicle-treated cells” value was determined as 1.9 fold. Besides, in data set [3], the “ROS formation compared with vehicle-treated control cells” value is 1.3 fold. The “gene expression of five steroidogenic genes (StAR, Cyp11A1, Cyp17A1, 3β-HSD1, 17β-HSD3)” value in data set [5] is “did not significantly affect”.

As to `CC1(C)CCC(=Cc2ccc(Cl)cc2)C1(O)Cn1cncn1` (centres unmarked) [TRIT, Triticonazole], in data set [1], the “decrease of basal T secretion” value is recorded as “more than 50%”. Moreover, the “T secretion by MA-10 cells compared with vehicle-control” value in data set [1] (48-h exposure) stood at 44%. Also, in data set [2], the “REP (relative effect potency as compared to flutamide)” value turned out to be 0.25. Also, the “ROS formation compared with vehicle-treated control cells” value in data set [3] is given as “did not significantly change”.

As for `O=C1c2cc(Cl)ccc2CCC1c1cccnc1` (centres unmarked) [SU10603, reference compound], the IC50 in data set [6] came to 500 nM. Moreover, the “decrease of T secretion compared to vehicle-treated cells” value in data set [1] (SU10603 1 μM, 48-h exposure) was found to be 82%. Further, the “T secretion, concentration curves without LH” value in data set [1] is reported as “concentration-dependently inhibited T secretion”.

For `CC(C)(C)C(O)(CCc1ccc(Cl)cc1)Cn1cncn1` (centres unmarked) [TEBU, Tebuconazole], in data set [1], the “decrease of basal T secretion” value is given as “more than 50%” and the “T secretion, concentration curves without LH” value is reported as “concentration-dependently inhibited T secretion”. Moreover, in data set [7], the “elimination half-life in soil” value was “approximately 800 days”. Further, the “gene expression of Por in comparison with vehicle-treated cells” value in data set [4] turned out to be 0.8 fold. Also, in data set [3], the “ROS formation compared with vehicle-treated control cells” value amounted to 1.4 fold. The “gene expression of five steroidogenic genes (StAR, Cyp11A1, Cyp17A1, 3β-HSD1, 17β-HSD3)” value in data set [5] is “did not significantly affect”.

Consider `C[Si](Cn1cncn1)(c1ccc(F)cc1)c1ccc(F)cc1` [FLUS, Flusilazole], for which, in data set [1], the “decrease of basal T secretion” value is “more than 50%” and the “T secretion, concentration curves without LH” value was “concentration-dependently inhibited T secretion”. The “ROS formation compared with vehicle-treated control cells” value in data set [3] stood at 1.2 fold. The “gene expression of five steroidogenic genes (StAR, Cyp11A1, Cyp17A1, 3β-HSD1, 17β-HSD3)” value in data set [5] was “did not significantly affect”.

As for `CCCCC(C#N)(Cn1cncn1)c1ccc(Cl)cc1` (centres unmarked) [MYC, Myclobutanil], the “ROS formation compared with vehicle-treated control cells” value in data set [3] is recorded as “did not significantly change”.

For the molecule `CC(C1CC1)C(O)(Cn1cncn1)c1ccc(Cl)cc1` (centres unmarked) [CYPRO, Cyproconazole], the “ROS formation compared with vehicle-treated control cells” value in data set [3] is on record as “did not significantly change”. Also, the “gene expression of five steroidogenic genes (StAR, Cyp11A1, Cyp17A1, 3β-HSD1, 17β-HSD3)” value in data set [5] was “did not significantly affect”.

In the case of `CC(C)(C)C(=O)C(Oc1ccc(Cl)cc1)n1cncn1` (centres unmarked) [TRIA, Triadimefon], the “ROS formation compared with vehicle-treated control cells” value in data set [3] is “did not significantly change”.

As for `CCCC(Cn1cncn1)c1ccc(Cl)cc1Cl` (centres unmarked) [PEN, Penconazole], the “ROS formation compared with vehicle-treated control cells” value in data set [3] is “did not significantly change”.

On to `OC(Cn1cncn1)(Cn1cncn1)c1ccc(F)cc1F` [FLUC, Fluconazole, reference compound], for which the Tmax result in data set [8] is reported as “approximately 2 h”. Also, the “ROS formation compared with vehicle-treated control cells” value in data set [3] is “did not significantly change”.

For the molecule `C=C(C)[C@H]1Cc2c(ccc3c2O[C@@H]2COc4cc(OC)c(OC)cc4[C@@H]2C3=O)O1` [rotenone, reference compound], the “ROS production, % of the control” value in data set [3] (rotenone 100 μM, 48 h) is reported as 158 ± 18%.

The values are drawn from PMC5598417 (Toxicology Reports, 2014).
